Assay results from PubChem BioAssay.
Activity calls are given as the source filed them.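 The calls were made as follows, unless noted: active = viability at or below 10% of carrier control in both of two separate runs; inconclusive = viability at or below 10% in only one of the two runs; inactive = the rest.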

What was measured:
[1] = reducers of endogenous Her2 protein level, primary screen, SKBR3 breast tumor cells, AlphaScreen, ATP viability (AID 461;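 active = Her2 level under about 52% in both replicate screens, with viability over 70% of control, limit read from the data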;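 as to Her2 level: lower value means less Her2 protein in the cells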;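 as to viability: percent of carrier control wells set as 100% viability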); details: 18-24 h, measured here: SKBR3 viability, ATP luminescence, at 10 µM
[2] = target: Receptor tyrosine-protein kinase erbB-2 (Homo sapiens) (UniProt P04626); experiment: as above; details: 18-24 h, at 10 µM, stronger effect = lower value
Receptor tyrosine-protein kinase erbB-2 (Homo sapiens), sequence (P04626 whole entry, looked up): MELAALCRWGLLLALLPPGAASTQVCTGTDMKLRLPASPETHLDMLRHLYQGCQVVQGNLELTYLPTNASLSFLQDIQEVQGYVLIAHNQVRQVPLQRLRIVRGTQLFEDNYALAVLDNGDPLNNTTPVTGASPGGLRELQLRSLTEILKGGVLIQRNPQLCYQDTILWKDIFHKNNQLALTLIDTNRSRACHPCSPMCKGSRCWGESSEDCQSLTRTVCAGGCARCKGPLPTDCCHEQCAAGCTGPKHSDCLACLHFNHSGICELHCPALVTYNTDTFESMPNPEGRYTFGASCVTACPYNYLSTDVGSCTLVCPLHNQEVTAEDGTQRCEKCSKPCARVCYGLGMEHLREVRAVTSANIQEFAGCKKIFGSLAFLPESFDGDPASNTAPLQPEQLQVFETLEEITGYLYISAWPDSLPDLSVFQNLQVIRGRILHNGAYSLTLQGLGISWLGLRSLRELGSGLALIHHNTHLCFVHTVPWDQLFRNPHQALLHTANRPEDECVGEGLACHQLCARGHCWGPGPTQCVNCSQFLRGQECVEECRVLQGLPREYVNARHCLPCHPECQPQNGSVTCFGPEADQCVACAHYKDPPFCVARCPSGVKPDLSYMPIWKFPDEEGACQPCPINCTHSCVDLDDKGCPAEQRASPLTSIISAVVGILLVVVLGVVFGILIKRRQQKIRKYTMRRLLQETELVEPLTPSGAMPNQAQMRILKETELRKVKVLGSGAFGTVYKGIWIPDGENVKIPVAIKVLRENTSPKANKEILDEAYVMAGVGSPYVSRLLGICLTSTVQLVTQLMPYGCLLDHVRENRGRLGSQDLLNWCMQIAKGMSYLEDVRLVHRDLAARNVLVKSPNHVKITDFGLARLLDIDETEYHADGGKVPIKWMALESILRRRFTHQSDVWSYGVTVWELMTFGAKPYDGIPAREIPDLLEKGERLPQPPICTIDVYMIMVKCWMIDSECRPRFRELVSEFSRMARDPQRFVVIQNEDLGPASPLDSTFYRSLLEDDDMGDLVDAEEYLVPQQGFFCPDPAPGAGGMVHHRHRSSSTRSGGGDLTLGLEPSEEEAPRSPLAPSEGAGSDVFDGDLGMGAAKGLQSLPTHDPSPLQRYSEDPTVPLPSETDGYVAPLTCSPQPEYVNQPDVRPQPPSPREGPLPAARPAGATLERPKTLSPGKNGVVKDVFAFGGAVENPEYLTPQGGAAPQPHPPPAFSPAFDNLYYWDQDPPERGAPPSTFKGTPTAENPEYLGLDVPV

[3] = SK-BR-3 cell growth inhibitors, pilot screen, 24 h, human (AID 572); details: SK-BR-3 viability, CellTiter-Glo luminescence, at 10 µM, stronger effect = lower value;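 also: compound exposure lasted between 18 and 24 h rather than exactly 24 h; 100% = carrier-treated control wells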
[4] = HUVEC growth inhibition – cell-based, human, primary screen (AID 575;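 active = viability at or below 30% in both replicate assays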;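 also: 100% = median of untreated cell wells with 0.1% DMSO on each plate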); details: HUVEC proliferation, CellTiter-Glo luminescence, 72 h; at 10 µM; stronger effect = lower value
Outline: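 Test system: primary human umbilical vein endothelial cells; medium: endothelial basal medium with 2% FBS plus growth supplements; dosing: 10 µM compound only; times: 72 h treatment at 37 °C; signal: CTG luminescence; read-out: % viability relative to median vehicle-well signal on each plate; control set: vehicle and MePR control wells; plate: 384-well, collagen-coated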

[5] = growth inhibitors of H69AR lung tumor, primary screen, human, duplicate replicates (AID 580;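 active = viability at or under a set limit in both replicates, limit being median viability minus 3 SD, cut at about 48% in these data, passing the limit was not always enough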;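 also: 100% = mean luminescence of untreated wells and 0% = no signal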); details: H69AR lung tumor cells viability, ATP luminescence, 72 h; at 10 µM; stronger effect = lower value
[6] = reversal of MRP1-mediated doxorubicin resistance, pilot screen, H69AR cells, doxorubicin co-treatment (AID 601;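 active = viability loss from added drug above about 55%, and viability with drug at most 40%, in both replicates, limit read from the data, passing the limit was not always enough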); details: CellTiter-Glo, 72 h, at 10 µM; for differential viability (reversal): stronger effect = higher value
[7] = 384-well plate pilot, post-Golgi transport modulator project, inhibition of yeast transport mutant growth (AID 636; in the data active = inhibition above about 31%); details: absorbance 615 nm, about 18 h, stronger effect = higher value
[8] = growth suppression of yeast trafficking mutant, preliminary HTS, modulators of trafficking downstream of Golgi apparatus project, 1536-format plate, OD 615 nm (AID 637; in the data active = inhibition above about 30%); details: yeast transport mutant growth, absorbance 615 nm, 18 h; stronger effect = higher value
[9] = H69AR cells + 2 uM doxorubicin, measured here: viability with 2 uM doxorubicin, stronger effect = lower value
[10] = H69AR cells, compound alone cytotoxicity

Row | SMILES | viability [1] [%] | Her2 level [2] | viability [3] | viability [4] | viability [5] | differential viability (reversal) ([6]; H69AR cells + 2 uM doxorubicin) | viability [6, 9] [%] | viability [6, 10] [%] | inhibition [7] | inhibition [8]
1 | CCc1c(C(=O)N2CCOCC2)csc1C | 120 | 154% (inactive) | 120% (inactive) | 101% (inactive) | 106% (inactive) | 20.8% (inactive) | 84.9 | 106 | -3.95% (inactive) | -8.33% (inactive)
2 | CCc1nnc(NC(=O)c2cccc(C(=O)Nc3nnc(CC)s3)n2)s1 | 53.5 | 72% (inactive) | 53.5% (inactive) | 3.29% (active) | 8.87% (active) | 1.33% (inactive) | 7.54 | 8.87 | 83.5% (active) | 73% (active)
3 | Cc1ccc(NC(=O)N2CCC(c3nc4c(nnn4Cc4cccc(Cl)c4)c(=O)[nH]3)CC2)cc1 | 81.5 | 76.5% (inactive) | 81.5% (inactive) | 61.8% (inactive) | 85.2% (inactive) | 19.6% (inactive) | 65.6 | 85.2 | -0.13% (inactive) | -1.45% (inactive)
4 | CCOC(=O)N1CCN(C(=O)COc2ccc(S(=O)(=O)NC3CCCCC3)cc2C)CC1 | 112 | 110% (inactive) | 112% (inactive) | 80.9% (inactive) | 98.9% (inactive) | 0.31% (inactive) | 98.5 | 98.9 | -0.4% (inactive) | -1.31% (inactive)
5 | COC(=O)Cn1c2c(c3cc(C)ccc31)CCCC2 | 83 | 99% (inactive) | 83% (inactive) | 103% (inactive) | 102% (inactive) | 8.28% (inactive) | 94.1 | 102 | -4.74% (inactive) | 4.75% (inactive)
6 | CCOC(=O)c1c(-c2ccc(C)o2)csc1NC(=O)COC(=O)c1cccs1 | 93 | 87.5% (inactive) | 93% (inactive) | 69.3% (inactive) | 84.4% (inactive) | 5.23% (inactive) | 79.2 | 84.4 | 1.3% (inactive) | -3.77% (inactive)
7 | CCOC(=O)c1cn(CC)c2cc(N3CCOCC3)c(F)cc2c1=O | 104 | 106% (inactive) | 104% (inactive) | 94.6% (inactive) | 90.8% (inactive) | -10.3% (inactive) | 101 | 90.8 | 2.16% (inactive) | -0.63% (inactive)
8 | CC(C)Cc1cc(C(=O)Nc2c(F)cc(F)cc2Br)no1 | 88.5 | 106% (inactive) | 88.5% (inactive) | 107% (inactive) | 113% (inactive) | 30% (inactive) | 82.8 | 113 | 0.64% (inactive) | -4.33% (inactive)
9 | COc1ccc(OCc2nc(N)nc(Nc3cccc(C)c3C)n2)cc1 | 98.5 | 120% (inactive) | 98.5% (inactive) | 111% (inactive) | 103% (inactive) | 7.49% (inactive) | 96 | 103 | -4.55% (inactive) | -6% (inactive)
10 | CCC(=O)OCCn1c(=O)c2cc3c(=O)n(CCOC(=O)CC)c(=O)c3cc2c1=O | 99 | 135% (inactive) | 99% (inactive) | 98.3% (inactive) | 87.2% (inactive) | -3.94% (inactive) | 91.1 | 87.2 | 4.55% (inactive) | -4.83% (inactive)
11 | Cc1ccc(S(=O)(=O)N2CCCC2C(=O)OCc2nc3ccccc3s2)cc1 (stereo not given) | 85.5 | 80.5% (inactive) | 85.5% (inactive) | 79.7% (inactive) | 99.2% (inactive) | 0.14% (inactive) | 99.1 | 99.2 | -7.95% (inactive) | -5.4% (inactive)
12 | O=C(NC1CCCCC1)n1c(=O)oc2ccc(Cl)cc21 | 118 | 92% (inactive) | 118% (inactive) | 94.8% (inactive) | 94.2% (inactive) | 17.5% (inactive) | 76.7 | 94.2 | -2.73% (inactive) | -7.62% (inactive)
13 | COC(=O)c1ccccc1NC(=O)CSc1nnnn1C1CCCCC1 | 120 | 112% (inactive) | 120% (inactive) | 81.2% (inactive) | 85.9% (inactive) | 0.925% (inactive) | 85 | 85.9 | -5.6% (inactive) | -2.26% (inactive)
14 | Cn1c(=O)[nH]c2cc3ccccc3cc21 | 118 | 94% (inactive) | 118% (inactive) | 26.6% (active) | 95.6% (inactive) | 16.5% (inactive) | 79.1 | 95.6 | -6.05% (inactive) | -0.73% (inactive)
15 | O=C(Nc1ccc2c(c1)OCO2)c1nn(-c2ccccc2)c(=O)c2ccccc12 | 108 | 81% (inactive) | 108% (inactive) | 72.8% (inactive) | 74.7% (inactive) | -4.67% (inactive) | 79.4 | 74.7 | -1.43% (inactive) | 1.75% (inactive)
16 | Cc1ncc(CSc2nc3ccccc3[nH]2)c(N)n1 | 104 | 92.5% (inactive) | 104% (inactive) | 115% (inactive) | 104% (inactive) | 16.8% (inactive) | 87.5 | 104 | -2.03% (inactive) | 1.43% (inactive)
17 | CCC(C)(C)NC(=O)C(c1ccco1)N(C(=O)Cn1nnc2ccccc21)c1ccc2c(c1)OCO2 (stereo not given) | 92.5 | 85% (inactive) | 92.5% (inactive) | 78.1% (inactive) | 105% (inactive) | 18.9% (inactive) | 85.9 | 105 | -0.53% (inactive) | -1.13% (inactive)
18 | O=C(CCN1C(=O)c2ccccc2C1=O)OCN1C(=O)c2ccccc2C1=O | 95 | 108% (inactive) | 95% (inactive) | 97.7% (inactive) | 91.8% (inactive) | -10.6% (inactive) | 102 | 91.8 | 6.8% (inactive) | -3.17% (inactive)
19 | Cc1cccc(OCCCc2c(C)n[nH]c2C)c1 | 102 | 118% (inactive) | 102% (inactive) | 121% (inactive) | 98.7% (inactive) | 20.4% (inactive) | 78.4 | 98.7 | 5.32% (inactive) | -8% (inactive)
20 | CCOc1ccc2ccccc2c1C(=O)N1CCN(c2ccccc2)CC1 | 95 | 83.5% (inactive) | 95% (inactive) | 47.3% (inactive) | 9.8% (active) | -57% (inactive) | 66.8 | 9.8 | -2.8% (inactive) | -10.6% (inactive)
21 | Cc1cc2c(c(=O)o1)C(Cc1ccccc1)C(C#N)=C(N)O2 (stereo not given) | 94 | 96% (inactive) | 94% (inactive) | 87.2% (inactive) | 98.7% (inactive) | 21.6% (inactive) | 77.2 | 98.7 | 1.45% (inactive) | 1.8% (inactive)
22 | CCSc1nnc(NC(=O)c2ccc(C)o2)s1 | 96.5 | 98.5% (inactive) | 96.5% (inactive) | 105% (inactive) | 116% (inactive) | 18.2% (inactive) | 97.4 | 116 | -4.13% (inactive) | -5.32% (inactive)
23 | CCOC(=O)C1CCCN(CCC(C)c2ccccc2)C1 (stereo not given) | 94 | 84.5% (inactive) | 94% (inactive) | 106% (inactive) | 95.7% (inactive) | 11.3% (inactive) | 84.3 | 95.7 | -6.8% (inactive) | 4.1% (inactive)
24 | COc1cccc(-n2c(C)nc3c(cnn3-c3ccc(C)cc3)c2=O)c1 | 86 | 102% (inactive) | 86% (inactive) | 79.6% (inactive) | 90.4% (inactive) | -12% (inactive) | 102 | 90.4 | 0.66% (inactive) | -10.5% (inactive)
25 | CCN1CCN(c2ncnc3c2oc2nc(C)c4c(c23)CC(C)(C)OC4)CC1 | 91.5 | 122% (inactive) | 91.5% (inactive) | 98.3% (inactive) | 97% (inactive) | -1.16% (inactive) | 98.1 | 97 | -0.78% (inactive) | -3.17% (inactive)
26 | COC(=O)c1nn(-c2ccc(-c3ccccc3)cc2)cc1O | 94 | 97% (inactive) | 94% (inactive) | 92.6% (inactive) | 89.2% (inactive) | 4.12% (inactive) | 85.1 | 89.2 | -4.27% (inactive) | -8.06% (inactive)
27 | O=c1[nH]c(CN2CCN(Cc3ccccc3)CC2)nc2sc3c(c12)CCC3 | 96 | 87.5% (inactive) | 96% (inactive) | 98.9% (inactive) | 87.9% (inactive) | 0.67% (inactive) | 87.3 | 87.9 | -4.86% (inactive) | 2.06% (inactive)
28 | CCCS(=O)(=O)N1CCN(Cc2ccc(OCc3ccccc3)c(OC)c2)CC1 | 84.5 | 114% (inactive) | 84.5% (inactive) | 105% (inactive) | 87.8% (inactive) | -5.26% (inactive) | 93.1 | 87.8 | 4.19% (inactive) | 30.2% (active)
